Assay results taken from ChEMBL document CHEMBL1811802, “Synthesis and significant cytostatic activity of 7-hetaryl-7-deazaadenosines” (J Med Chem, 2011).

Legend:
[1] = test system: SK-OV-3; experiment: Cytotoxicity against human SKOV3 cells after 3 days by MTT assay; type: functional, cell-based; conditions: SK-OV-3, 72 h
[2] = test system: CT26; experiment: Cytotoxicity against mouse CT26 cells after 3 days by MTT assay; type: functional, cell-based; conditions: CT26, 72 h
[3] = test system: LNCaP; experiment: Cytotoxicity against human LNCAP cells after 3 days by MTT assay; type: functional, cell-based; conditions: 72 h
[4] = test system: A549; experiment: Cytostatic activity against human A549 cells after 5 days by SRB assay; type: functional; conditions: A549, 120 h
Method in brief: (§1)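 Cells seeded per line density, overnight at 37 °C; day-zero plate TCA-fixed. 5-fold serial dilutions added, 5-day incubation; TCA fixation, 0.057% SRB in 1% acetic acid 30 min, dye dissolved in 10 mM Tris pH 10.5, A500. Growth relative to day-zero and untreated; GIC50 from sigmoidal dose–response fit; mean of two independent experiments.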

[5] = Cytotoxicity against human MES-SA cells after 3 days by MTT assay; type: functional, cell-based; conditions: 72 h
[6] = test system: HT-29; experiment: Cytotoxicity against human HT-29 cells after 3 days by MTT assay; type: functional, cell-based; conditions: HT-29, 72 h
[7] = test system: HL-60; experiment: Cytotoxicity against human HL60 cells after 3 days by XTT assay; type: functional, cell-based; conditions: HL-60, 72 h
Method in brief: (§2)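 Suspension-grown cell lines, 3-day compound incubation; viability read by XTT metabolic assay; IC50 averaged from four independent experiments.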

[8] = test system: CCRF-CEM; experiment: Cytotoxicity against human CCRF-CEM cells after 3 days by XTT assay; type: functional, cell-based; conditions: 72 h; method in brief: as §2
[9] = test system: HPAC; experiment: Cytotoxicity against human HPAC cells after 3 days by MTT assay; type: functional, cell-based; conditions: 72 h
[10] = Cytotoxicity against mouse P388D1 cells after 3 days by MTT assay; type: functional, cell-based; conditions: P388D1, 72 h
[11] = test system: HCT-116; experiment: Cytostatic activity against human HCT116 cells after 5 days by SRB assay; type: functional; conditions: HCT-116, 120 h; method in brief: as §1
[12] = test system: BV-173; experiment: Cytotoxicity against human BV173 cells after 3 days by MTT assay; type: functional, cell-based; conditions: BV-173, 72 h
[13] = test system: PC-3; experiment: Cytotoxicity against human PC3 cells after 3 days by MTT assay; type: functional, cell-based; conditions: PC-3, 72 h
[14] = test system: MT4; experiment: Cytostatic activity against human MT4 cells after 5 days by SRB assay; type: functional; conditions: MT4, 120 h
[15] = Cytotoxicity against human U87MG cells after 3 days by MTT assay; type: functional, cell-based, U-87MG ATCC; conditions: U-87 MG, 72 h
[16] = test system: BJ; experiment: Cytotoxicity against human BJ cells after 3 days by MTT assay; type: cell-based; conditions: 72 h
[17] = test system: SK-MEL-2; experiment: Cytotoxicity against human SK-MEL-2 cells after 3 days by MTT assay; type: functional, cell-based; conditions: SK-MEL-2, 72 h
[18] = test system: K562; experiment: Cytotoxicity against human paclitaxel resistant K562 cells after 3 days by MTT assay; type: functional, cell-based; conditions: K562, 72 h
[19] = Cytotoxicity against human HeLaS3 cells after 3 days by XTT assay; type: functional, cell-based; conditions: HeLa S3, 72 h; method in brief: as §2
[20] = test system: PC-3; experiment: Cytostatic activity against human PC3 cells after 5 days by SRB assay; type: functional; conditions: PC-3, 120 h; method in brief: as §1
[21] = test system: MCF7; experiment: Cytotoxicity against human MCF7 cells after 3 days by MTT assay; type: functional, cell-based; conditions: MCF7, 72 h
[22] = test system: EL4; experiment: Cytotoxicity against mouse EL4 cells after 3 days by MTT assay; type: functional, cell-based; conditions: EL4, 72 h
[23] = target: Adenosine kinase (Homo sapiens, UniProt P55263); experiment: Inhibition of human ADK using [3H]-adenosine by scintillation counting
[24] = test system: BT-549; experiment: Cytotoxicity against human BT549 cells after 3 days by MTT assay; type: functional, cell-based; conditions: BT-549, 72 h
[25] = test system: C6; experiment: Cytotoxicity against rat C6 cells after 3 days by MTT assay; type: functional, cell-based; conditions: C6, 72 h
[26] = test system: K562; experiment: Cytotoxicity against human K562 cells after 3 days by MTT assay; type: functional, cell-based; conditions: K562, 72 h
[27] = test system: SK-N-AS; experiment: Cytotoxicity against human SK-N-AS cells after 3 days by MTT assay; type: functional, cell-based; conditions: 72 h
[28] = test system: BT-549; experiment: Cytostatic activity against human BT549 cells after 5 days by SRB assay; type: functional; conditions: BT-549, 120 h; method in brief: as §1
[29] = Cytotoxicity against human NCI-H146 cells after 3 days by MTT assay; type: functional, cell-based; conditions: NCI-H146, 72 h
[30] = test system: HeLa; experiment: Cytotoxicity against human HeLa cells after 3 days by MTT assay; type: functional, cell-based; conditions: 72 h
[31] = Cytostatic activity against human Hs578 cells after 5 days by SRB assay; type: functional; conditions: Hs578, 120 h; method in brief: as §1
[32] = test system: L1210; experiment: Cytotoxicity against mouse L1210 cells after 3 days by MTT assay; type: functional, cell-based; conditions: L1210, 72 h
[33] = test system: NCI-H23; experiment: Cytostatic activity against human NCI-H23 cells after 5 days by SRB assay; type: functional; conditions: NCI-H23, 120 h; method in brief: as §1
[34] = Cytotoxicity against human CEM-DNR-bulk cells after 3 days by MTT assay; type: functional, cell-based; conditions: 72 h
[35] = test system: MDA-MB-231; experiment: Cytotoxicity against human MDA-MB-231 cells after 3 days by MTT assay; type: functional, cell-based; conditions: MDA-MB-231, 72 h
[36] = test system: DU-145; experiment: Cytostatic activity against human DU145 cells after 5 days by SRB assay; type: functional; conditions: DU-145, 120 h; method in brief: as §1
[37] = test system: HCT-15; experiment: Cytostatic activity against human HCT15 cells after 5 days by SRB assay; type: functional; conditions: HCT-15, 120 h; method in brief: as §1

Adenosine kinase, sequence (P55263 whole entry): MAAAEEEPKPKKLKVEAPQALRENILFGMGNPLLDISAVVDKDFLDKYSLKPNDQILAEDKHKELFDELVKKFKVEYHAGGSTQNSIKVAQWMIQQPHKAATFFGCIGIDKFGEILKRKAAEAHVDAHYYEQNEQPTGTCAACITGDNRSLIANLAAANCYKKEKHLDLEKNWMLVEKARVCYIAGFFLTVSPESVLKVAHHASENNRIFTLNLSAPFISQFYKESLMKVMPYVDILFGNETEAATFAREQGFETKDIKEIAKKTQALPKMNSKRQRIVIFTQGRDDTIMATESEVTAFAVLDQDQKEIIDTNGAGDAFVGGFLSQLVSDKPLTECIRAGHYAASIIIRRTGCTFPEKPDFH

Nc1ncnc2c1c(-c1cc[nH]c1)cn2[C@@H]1O[C@H](CO)[C@@H](O)[C@H]1O
IC50 [1]: > 10000 nM | IC50 [2]: 17 nM | IC50 [3]: 21 nM | GI50 [4]: 5.3 nM | IC50 [5]: 81 nM | IC50 [6]: 4050 nM | IC50 [7]: 840 nM | IC50 [8]: 110 nM | IC50 [9]: 68 nM | IC50 [10]: 10 nM | GI50 [11]: 5.9 nM | IC50 [12]: 4 nM | IC50 [13]: > 10000 nM | GI50 [14]: 24 nM | IC50 [15]: > 10000 nM | IC50 [16]: 6090 nM | IC50 [17]: 8710 nM | IC50 [18]: 9 nM | IC50 [19]: 70 nM | GI50 [20]: 29 nM | IC50 [21]: 6310 nM | IC50 [22]: 9420 nM | IC50 [23]: > 5000 nM | IC50 [24]: 6 nM | IC50 [25]: 3680 nM | IC50 [26]: 33 nM | IC50 [27]: > 10000 nM | GI50 [28]: 8 nM | IC50 [29]: > 10000 nM | IC50 [30]: 40 nM | GI50 [31]: 4.4 nM | IC50 [32]: 84 nM | GI50 [33]: 33 nM | IC50 [34]: 8 nM | IC50 [35]: 27 nM

Nc1ncnc2c1c(-c1ccc[nH]1)cn2[C@@H]1O[C@H](CO)[C@@H](O)[C@H]1O
GI50 [4]: 160 nM | IC50 [7]: 2040 nM | IC50 [8]: 160 nM | GI50 [11]: 65.2 nM | IC50 [19]: 1040 nM | GI50 [20]: 87.8 nM | GI50 [28]: 129 nM | GI50 [31]: 113 nM | GI50 [33]: 333 nM

C#Cc1cn([C@@H]2O[C@H](CO)[C@@H](O)[C@H]2O)c2ncnc(N)c12
IC50 [7]: 90 nM | IC50 [8]: 10 nM | GI50 [11]: 2 nM | GI50 [14]: 1 nM | IC50 [19]: 20 nM | GI50 [20]: 11 nM | IC50 [23]: 200 nM | GI50 [31]: 1 nM | GI50 [33]: 1 nM

Nc1ncnc2c1c(-c1ccc3ccccc3c1)cn2[C@@H]1O[C@H](CO)[C@@H](O)[C@H]1O
GI50 [36]: 1050 nM | IC50 [7]: > 10000 nM | IC50 [8]: > 10000 nM | GI50 [11]: 5670 nM | IC50 [19]: > 10000 nM | IC50 [23]: > 5000 nM | GI50 [31]: 2160 nM | GI50 [33]: 5350 nM

Nc1ncnc2c1c(-c1c[nH]cn1)cn2[C@@H]1O[C@H](CO)[C@@H](O)[C@H]1O
IC50 [7]: 130 nM | IC50 [8]: 70 nM | GI50 [11]: 3 nM | GI50 [14]: 28 nM | IC50 [19]: 70 nM | GI50 [20]: 2 nM | IC50 [23]: > 10000 nM | GI50 [31]: 2 nM | GI50 [33]: 2 nM

Nc1nc(Cl)nc2c1ncn2[C@@H]1O[C@H](CO)[C@@H](O)[C@@H]1F [CLOFARABINE]
GI50 [4]: 86 nM | GI50 [37]: 180 nM | GI50 [36]: 125 nM | GI50 [11]: 106 nM | GI50 [14]: 51 nM | GI50 [20]: 63 nM | GI50 [28]: 65 nM | GI50 [31]: 1240 nM | GI50 [33]: 40 nM

COc1cccc2c1C(=O)c1c(O)c3c(c(O)c1C2=O)C[C@@](O)(C(=O)CO)C[C@@H]3O[C@H]1C[C@H](N)[C@H](O)[C@H](C)O1 [DOXORUBICIN]
GI50 [4]: 16 nM | GI50 [11]: 11 nM | GI50 [20]: 21 nM | GI50 [28]: 10 nM | GI50 [31]: 6 nM | GI50 [33]: 5 nM

Nc1ncnc2c1ccn2[C@@H]1O[C@H](CO)[C@@H](O)[C@H]1O [TUBERCIDIN]
GI50 [4]: 1 nM | GI50 [37]: 11 nM | GI50 [36]: 18 nM | GI50 [11]: 1 nM | GI50 [14]: 21 nM | GI50 [20]: 48 nM | GI50 [31]: 98 nM | GI50 [33]: 11 nM

Nc1ncnc2c1c(-c1c[nH]nn1)cn2[C@@H]1O[C@H](CO)[C@@H](O)[C@H]1O
IC50 [7]: 310 nM | IC50 [8]: 60 nM | GI50 [11]: 4 nM | GI50 [14]: 18 nM | IC50 [19]: 90 nM | GI50 [20]: 5 nM | GI50 [31]: 3 nM | GI50 [33]: 4 nM

CSc1ccc(-c2cn([C@@H]3O[C@H](CO)[C@@H](O)[C@H]3O)c3ncnc(N)c23)cc1
GI50 [36]: 1870 nM | IC50 [7]: > 10000 nM | IC50 [8]: > 10000 nM | GI50 [11]: 1290 nM | GI50 [14]: 4400 nM | IC50 [19]: > 10000 nM | IC50 [23]: > 10000 nM | GI50 [31]: 1970 nM | GI50 [33]: 390 nM

Nc1ncnc2c1c(-c1ccco1)cn2[C@@H]1O[C@H](CO)[C@@H](O)[C@H]1O
GI50 [4]: 35 nM | GI50 [37]: 3 nM | GI50 [36]: 19 nM | IC50 [7]: 11600 nM | IC50 [8]: 100 nM | GI50 [11]: 48 nM | GI50 [14]: 86 nM | IC50 [19]: 50 nM | GI50 [20]: 4 nM | IC50 [23]: > 2000 nM | GI50 [31]: 17 nM | GI50 [33]: 294 nM
